Cytotoxicity data for 96 compounds are collected here from ChEMBL document CHEMBL4513216, “Probing the Open Global Health Chemical Diversity Library for Multistage-Active Starting Points for Next-Generation Antimalarials” (ACS Infect Dis, 2020).

Molecules are shown by their SMILES.

This data set in a line: Toxicity liver stage against HepG2, at 10uM. In kind it is cell-based. More on the design: test concentration 10 uM, cell line HepG2-A16-CD81EGFP. The settings on record: human, HepG2-A16-CD81EGFP cells; read-out: INHIBITION
An outline of the steps:
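Uninfected HepG2-A16-CD81EGFP cells, 3 × 10^3 per well, 1536-well, plated on prespotted compound at 10 μM final, parasite-free screening media added to match infected plates; puromycin 10 μM positive, DMSO 0.5% negative; run in parallel with 48 h PbLuc assay at 37 °C, 5% CO2; viability by CellTiter-Glo luminescence, normalized to controls.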
Take `COc1ccc(-c2cc(N)on2)cc1OC`: the cytotoxicity at 10 µM is -9.85%.
As to `Cc1c(C(=O)O)oc2ccc(I)cc12`, the cytotoxicity at 10 µM was -1.87%.
As for `O[C@H]1CC[C@@H](Cc2cc(-c3ccccc3)on2)O[C@@H]1CNCC1CC1`, the cytotoxicity at 10 µM was -6.21%.
Next, `NC(=O)CN1CCC2(CC1)CC(=O)c1ccc3ccccc3c1O2`: 1.76%; `CC(=O)N1CC(c2ncn(C(C)C)n2)c2cc(C(=O)NC(C)C)ccc21` (stereo unspecified): 8.22%.
For `O=C(c1ccco1)N1CCc2onc(CN3CCCC3)c2C1`, the cytotoxicity at 10 µM came to 4.38%.
Turning to `O=C(c1ccccn1)N1CC[C@H]2C(=O)N(c3ccsc3)CCO[C@H]2C1`, the cytotoxicity at 10 µM is 11.6%.
Regarding `Cc1cnc(C(=O)N2CCC3(CC2)C(=O)NCCN3CC(C)C)cn1`, the cytotoxicity at 10 µM was 8.52%.
Regarding `N#Cc1ccc(OC[C@]23COC[C@H]2CN(Cc2nccs2)C3)nc1`, the cytotoxicity at 10 µM stood at 2.37%.
`CCC1=N[C@@]2(CC[C@@H]3CN(C(=O)Nc4ccccc4)C[C@@H]32)C(=O)N1C`: the cytotoxicity at 10 µM was found to be 16.8%.
Turning to `c1cc([C@H]2C[C@@H]3CCN(Cc4nccs4)C[C@H]3O2)ncn1`, the cytotoxicity at 10 µM was -150%.
Next, `O=C(O)Cn1nc(-c2ccccc2F)ccc1=O`: 2.87%; `COC(=O)C(CCSC)NC(=O)Cc1c(C)nn(-c2ccccc2)c1C` (stereo unspecified): -4.31%.
In the case of `Nc1nc(N2CCCCC2)ncc1C(=O)NCc1ccc(F)c(Cl)c1` it was -17.2%; in that of `COc1ccc(-c2nnsc2C(=O)N2CCSCC2)cc1`, -1.17%; in that of `O=C(COCC(=O)N(c1ccccc1)c1ccccc1)N1CCCCC1`, 2.33%.
Regarding `CC1(C(N)=O)CN(CC2CCOCC2)CCO1` (stereo unspecified), the cytotoxicity at 10 µM is -0.74%.
For `CN(C)c1cc(C2CCN(C(=O)c3cnn(C)c3)CC2)ccn1`, the cytotoxicity at 10 µM is 0.075%.
Turning to `CC(C)N1CCC(c2n[nH]cc2-c2ccnc(N)c2)C1` (stereo unspecified), the cytotoxicity at 10 µM amounted to 2.16%.
For `N#CCCCS(=O)(=O)NC1(c2ccc(F)cc2)CC1`, the cytotoxicity at 10 µM was found to be 2.9%.
In the case of `OC(c1cnn(-c2ccccc2)c1)C(F)(F)F` (stereo unspecified), the cytotoxicity at 10 µM was -3.75%.
In the case of `Cc1nn(C)c(C)c1CCC(=O)NCC1(C(N)=O)CCOCC1` it was 7.75%.
In the case of `CCC(C#N)NC(=O)c1sccc1OC` (stereo unspecified) it was 1.88%; in that of `COCC1CCCN(c2cncc(OCc3ccccc3)n2)C1` (stereo unspecified), -4.08%.
With `COc1cc(CNC(=O)COC2CCCCC2)ccc1O`, the cytotoxicity at 10 µM was 6.81%.
Take `COCCN(CC(F)F)c1cc(COC)nc2ncnn12`: the cytotoxicity at 10 µM turned out to be 9.08%.
Consider `CC(C)(C)C(NC(=O)CCS(C)(=O)=O)c1ccc(F)cc1F` (stereo unspecified), for which the cytotoxicity at 10 µM is -0.189%.
`Cc1cc(C2CCCN(Cc3ncc(C(C)C)o3)C2)n[nH]1` (stereo unspecified): the cytotoxicity at 10 µM is 4.29%.
Consider `Cc1cn(CC(=O)NC2CCC(C(=O)O)CC2)c2ccccc12` (stereo unspecified), for which the cytotoxicity at 10 µM is -0.214%.
As to `CCN(CC)C(CNS(=O)(=O)c1ccc(C(C)=O)cc1)c1ccco1` (stereo unspecified), the cytotoxicity at 10 µM is -20.1%.
Next, `COc1ccnc(N(C)Cc2ccco2)n1`: 14%.
`Cc1cccc2c(CCNC(=O)NCC[S+](C)[O-])c[nH]c12` (stereo unspecified): the cytotoxicity at 10 µM is 9.62%.
In the case of `CN(CCCc1cc(-c2cccc(F)c2)n[nH]1)C(=O)Cn1cncn1` it was -129%; in that of `Cc1ccc(CN(C)C(=O)c2cccc(NC(N)=O)c2)o1`, 14.2%.
In the case of `Cc1ccc(N(C)Cc2nnnn2C2CC2)c(C)c1`, the cytotoxicity at 10 µM stood at 8.81%.
In the case of `Cc1cc(NC(=O)CSc2nc(=O)ccn2C(C)C)no1`, the cytotoxicity at 10 µM stood at 0.841%.
Consider `COC(=O)CCCNC(=O)Nc1ccccc1OC`, for which the cytotoxicity at 10 µM was 6.45%.
In the case of `N#Cc1cc(F)ccc1Cn1cnc(C2CCC2)cc1=O`, the cytotoxicity at 10 µM is -5.32%.
In the case of `CCc1nc(CC(=O)NCC2(C(N)=O)CCOCC2)cs1`, the cytotoxicity at 10 µM is -9.92%.
Consider `CCS(=O)(=O)N1CCCn2c(nc(CN3CCCC3)cc2=O)C1`, for which the cytotoxicity at 10 µM came to 1.88%.
On to `CN(C)[C@@H]1CCN(S(C)(=O)=O)[C@H]1Cc1ccccc1`, for which the cytotoxicity at 10 µM came to 11.7%.
As to `CN1Cc2ccccc2CC2(CCN(C(=O)N3CCOCC3)CC2)C1=O`, the cytotoxicity at 10 µM was 1.02%.
On to `CCN1Cc2ccccc2CC2(CCN(C)CC2)C1=O`, for which the cytotoxicity at 10 µM was found to be 14.3%.
Next, `Cn1ccc(C(=O)NC2CCC23CCN(C(=O)c2ccnnc2)CC3)c1` (stereo unspecified): -72%.
In the case of `CCOCC(=O)N1CC[C@H]2[C@@H]1CCC(=O)N2Cc1csc(C)n1`, the cytotoxicity at 10 µM is -85.2%.
Consider `CS(=O)(=O)N[C@@H]1CN(C(=O)c2cnccn2)[C@@H]2CCCO[C@@H]21`, for which the cytotoxicity at 10 µM was -73.4%.
In the case of `Cc1cc(C(=O)N2CC[C@H]3C[C@H](c4ccncn4)O[C@@H]3C2)no1` it was -78%; in that of `OC1(CN2CCCC2)COCCN(c2nnc(-c3ccccc3)s2)C1` (stereo unspecified), -10.1%; in that of `CCc1nc(CN(C)C(=O)c2cc(NC(C)=O)ccc2Cl)no1`, -1.71%.
Consider `COc1ccc(C(=O)N2CCN(C(=O)CCCc3cn[nH]c3)CC2)cc1`, for which the cytotoxicity at 10 µM was -5.63%.
`COC(=O)c1cc2n(n1)CCCN(C(=O)Cc1c[nH]c3ccccc13)C2`: the cytotoxicity at 10 µM turned out to be 2.61%.
Turning to `CCOC(=O)N1CCC(NCC2CCN(c3cnn(C)c(=O)c3)C2)CC1` (stereo unspecified), the cytotoxicity at 10 µM worked out at 8.39%.
As to `NC(=O)CN1CCC(C(=O)NCC(O)c2cccc(F)c2)CC1` (stereo unspecified), the cytotoxicity at 10 µM was found to be 10.8%.
Consider `Oc1ccc(CCC2CCCCN2Cc2noc(C3CC3)n2)cc1` (stereo unspecified), for which the cytotoxicity at 10 µM was 0.55%.
Take `CCCN(CCO)C(=O)C1CCC(=O)N(Cc2ccc(Cl)cc2)C1` (stereo unspecified): the cytotoxicity at 10 µM turned out to be 10.4%.
Next, `CCNc1ncc(C(=O)NCc2cccc(OC(F)(F)F)c2)cn1`: -2.94%; `Cc1cc2nc(-c3ccccc3)cc(NCC3CCCOC3)n2n1` (stereo unspecified): -3.54%.
`CCn1ncc2[nH]c(-c3cc(OC)c(OC)cc3OC)nc21`: the cytotoxicity at 10 µM is -2.61%.
In the case of `COCc1cc(NCCc2ccccn2)n2nccc2n1`, the cytotoxicity at 10 µM was -0.464%.
`CCC(O)CNC(=O)c1coc(COc2ccc3sc(C)nc3c2)n1` (stereo unspecified): the cytotoxicity at 10 µM was determined as 16.3%.
`Cc1nc(CN2CCCC(NCc3ccc(Cl)s3)C2)no1` (stereo unspecified): the cytotoxicity at 10 µM was -3.18%.
Consider `Cc1cc(C)c(CNC(=O)N(C)Cc2ccoc2)c(=O)[nH]1`, for which the cytotoxicity at 10 µM was -6.02%.
As for `Cc1nc(C)n(CC2CN(Cc3ccccc3OC(C)C)CCO2)n1` (stereo unspecified), the cytotoxicity at 10 µM is -0.248%.
Next, `CN(CC(=O)NC1CCOCC1)C1CCCN(c2cccnn2)C1` (stereo unspecified): -8.97%; `Cc1ccccc1C1CCCN1Cc1ccc(S(=O)(=O)N(C)C)o1` (stereo unspecified): -3.42%.
Turning to `Cc1ccc(-c2nc(CN3CCC(N4CCNC4=O)CC3)co2)cc1`, the cytotoxicity at 10 µM is -7.73%.
As for `c1csc(-c2noc(CN3CCc4cncnc4C3)n2)c1`, the cytotoxicity at 10 µM was -9.5%.
Take `Cc1cc(CN2CCN(C(=O)NCc3csc(C)n3)CC2)no1`: the cytotoxicity at 10 µM is -17.6%.
As to `O=c1[nH]c(CCN2CCCC2Cn2cncn2)nc2ccccc12` (stereo unspecified), the cytotoxicity at 10 µM was -5.48%.
Next, `COc1ccccc1C(O)CNC(=O)NCc1cc[nH]n1` (stereo unspecified): -8.81%.
Consider `CC(C)c1nc(C2CCCN2Cc2nccn2CC(F)(F)F)no1` (stereo unspecified), for which the cytotoxicity at 10 µM is -18.9%.
As for `Cc1nn(C)c(C)c1C1CCCN1CC(=O)NCc1ccccn1` (stereo unspecified), the cytotoxicity at 10 µM was 0.702%.
Next, `CCCOc1cccc(C(=O)N2CCCC(n3cncn3)C2)c1` (stereo unspecified): -4.39%; `CN(Cc1nnc2n1CCC2)C(=O)c1ccc2c(c1)OCCCO2`: -8.68%; `Cc1csc(N2CCN(C(=O)CCCNc3ncccn3)CC2)n1`: -16.3%.
In the case of `Cc1cccc(OCCC(=O)NC(C)c2nnc3n2CCC3)c1` (stereo unspecified) it was -12.8%.
Take `COc1ccc(CNC(=O)Nc2ccc(N3CCCC3)nc2)cc1O`: the cytotoxicity at 10 µM is -18.1%.
For `COCc1nc(C(=O)N2CCCC(n3nc(C)nc3C)C2)cs1` (stereo unspecified), the cytotoxicity at 10 µM is -24.1%.
For the compound `Nc1ncnc2nc(C3CCCCN3)ccc12` (stereo unspecified), the cytotoxicity at 10 µM was 5.74%.
`Cc1noc(C)c1CN1CC[C@@H]2O[C@@H](COCC3CC3)CC[C@@H]21`: the cytotoxicity at 10 µM came out at 6.46%.
In the case of `c1cnc(NC2COC3(CCN(Cc4cc[nH]n4)CC3)C2)nc1` (stereo unspecified) it was -1.17%; in that of `COc1ccc(CN2CCC3(CC2)CN(c2ccccn2)CCO3)cc1`, 2.87%; in that of `Cc1nc(CN2CCOCC3(CCN(c4ncccn4)C3)C2)cs1` (stereo unspecified), -22.8%.
As to `CN(C)C(=O)CN1CC[C@]2(CN(CC3CC3)C[C@H]2c2ccccc2)C1=O`, the cytotoxicity at 10 µM amounted to 1.46%.
On to `COc1ccc(CN2CCO[C@@H]3C[C@@H](C(=O)NC(C)C)C[C@H]32)cc1`, for which the cytotoxicity at 10 µM was 8.31%.
Regarding `CCN1CCC(c2nc3ccc(NC(C)C)cn3n2)CC1`, the cytotoxicity at 10 µM was -22.3%.
Regarding `Cc1ccc(NCc2cn3c(n2)CN(Cc2ccoc2)CC3)nn1`, the cytotoxicity at 10 µM stood at 9.43%.
For the compound `Cc1cccc(CNC2CCCc3c2cnn3Cc2ccccc2)c1` (stereo unspecified), the cytotoxicity at 10 µM was -16.6%.
In the case of `O=C(NCc1ccccn1)[C@@H]1COC[C@H]2CN(C3CCC3)C[C@H]21` it was -79.1%.
With `O=C(c1cc[nH]n1)N1CC[C@@H]2CN(Cc3ccncc3)S(=O)(=O)[C@@H]2CC1`, the cytotoxicity at 10 µM was 10.5%.
In the case of `CCS(=O)(=O)N1CCN(CCn2cccn2)c2nc(C)ccc2C1`, the cytotoxicity at 10 µM is 9.88%.
Turning to `COCCN(C)C1COC2(CCN(Cc3cccc(F)c3)CC2)C1` (stereo unspecified), the cytotoxicity at 10 µM is -79.3%.
As for `CC(C)n1nc(CN2CCCCC2)c2c1CN(C(=O)c1ccno1)C2`, the cytotoxicity at 10 µM stood at 4.19%.
On to `COCCn1cc2c(n1)C(CNCc1nccs1)OCC2` (stereo unspecified), for which the cytotoxicity at 10 µM is -0.726%.
In the case of `CNC(=O)c1ccc2c(c1)C1(CCN(CC3CC3)CC1)C(=O)N2` it was -0.843%.
In the case of `O=S(=O)(c1cccs1)N1CCCn2cnc(CO)c2C1` it was 5.89%.
